ChEMBL document CHEMBL1152293, “Discovery of novel, potent and bioavailable proline-urea based macrocyclic HCV NS3/4A protease inhibitors” (Bioorg Med Chem Lett, 2008)
Each block holds one compound with its values, some of them ahead of it.

How the values were obtained:
[1] = Inhibition of full length HCV NS3/4A protease; set-up: species or system Hepacivirus hominis
[2] = test system: Hepatitis C virus; experiment: Antiviral activity against HCV infected in human Huh7 cells after 48 hrs by luciferase based replicon assay; assay type: functional, organism-based, Hepacivirus hominis; conditions: Huh-7, 48 h
[3] = Apparent permeability across apical to basolateral side in human Caco-2 cells; assay type: ADME, cell-based
[4] = Volume of distribution in Sprague-Dawley rat at 2 mg/kg, iv; assay type: ADME, organism-based; set-up: dose 2 mg/kg, route intravenous; conditions: in vivo
How it was run: (§1)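 Male Sprague–Dawley rats (n = 2 per route) received a single intravenous dose of 2 mg/kg or an oral dose of 10 mg/kg in 50% PEG-400 in water. Plasma levels were averaged, and PK parameters were calculated. Bioavailability was derived from the iv and oral arms.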

[5] = Tmax in Sprague-Dawley rat at 10 mg/kg, po; assay type: ADME, organism-based; set-up: dose 10 mg/kg, route oral; conditions: in vivo; how it was run: as §1
[6] = Cmax in Sprague-Dawley rat at 10 mg/kg, po; assay type: ADME, organism-based; set-up: dose 10 mg/kg, route oral; conditions: in vivo; how it was run: as §1
[7] = Half life in Sprague-Dawley rat at 10 mg/kg, po; assay type: ADME, organism-based; set-up: dose 10 mg/kg, route oral; conditions: in vivo; how it was run: as §1
[8] = Ratio of drug level in liver to plasma of Sprague-Dawley rat at 10 mg/kg, po after 8 hrs
[9] = Oral bioavailability in Sprague-Dawley rat at 10 mg/kg; assay type: ADME, organism-based; conditions: in vivo; how it was run: as §1
[10] = AUC in Sprague-Dawley rat at 10 mg/kg, po; assay type: ADME, organism-based; set-up: dose 10 mg/kg, route oral; conditions: plasma; how it was run: as §1
[11] = AUC in Sprague-Dawley rat at 2 mg/kg, iv; assay type: ADME, organism-based; set-up: dose 2 mg/kg, route intravenous; conditions: plasma; how it was run: as §1
[12] = Clearance in Sprague-Dawley rat at 2 mg/kg, iv; assay type: ADME, organism-based; set-up: dose 2 mg/kg, route intravenous; conditions: in vivo; how it was run: as §1
[13] = Bioavailability in Sprague-Dawley rat at 2 mg/kg, iv and 10 mg/kg, po; assay type: ADME, organism-based; conditions: in vivo; how it was run: as §1
[14] = Selectivity index, ratio of CC50 for human Huh7 cells to EC50 for HCV; set-up: species or system Huh-7
[15] = Cytotoxicity against human HuH7 cells; assay type: cell-based, Huh-7
[16] = Ratio of drug level in liver to plasma of Sprague-Dawley rat at 10 mg/kg, po after 6 hrs
[17] = Metabolic stability in rat liver microsomes at 5 uM after 15 mins; assay type: ADME, Microsome
How it was run: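 Rat liver microsomes at 1 mg protein/mL were incubated with 5 μM test compound at 37 °C for 15 min. Stability is expressed as % of compound metabolized.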

SMILES: COc1ccc2c(O[C@@H]3C[C@H]4C(=O)N[C@]5(C(=O)NS(=O)(=O)C6CC6)C[C@H]5/C=C\CCCCOC(=O)N4C3)cc(-c3ccccc3)nc2c1
Ki ([1]; read-out: Ki): 0.35 nM
EC50 [2]: 62 nM

SMILES: COc1ccc2c(O[C@@H]3C[C@H]4C(=O)N[C@]5(C(=O)O)C[C@H]5/C=C\CCCCCN(C)C(=O)N4C3)cc(-c3ccccc3)nc2c1
Ki [1]: 10 nM
EC50 [2]: 4500 nM

SMILES: COc1ccc2c(O[C@@H]3C[C@H]4C(=O)N[C@]5(C(=O)NS(=O)(=O)C6CC6)C[C@H]5/C=C\CCCCN(C)C(=O)N4C3)cc(-c3nc(C(C)C)cs3)nc2c1
Vd [4]: 4.5 L/kg
Tmax [5]: 1.25 h
Cmax [6]: 0.73 µM
half-life [7]: 2.55 h
liver/plasma ratio at 8 h [8]: 12
bioavailability [9]: 37%
Ki ([1]; read-out: Ki): 0.45 nM
EC50 [2]: 26 nM
AUC [10]: 3.12 µM·h
AUC [11]: 1.65 µM·h
clearance [12]: 1.65 L/h/kg

SMILES: COc1ccc2c(O[C@@H]3C[C@H]4C(=O)N[C@]5(C(=O)O)C[C@H]5/C=C\CCCCC[C@H](NC(=O)OC(C)(C)C)C(=O)N4C3)cc(-c3ccccc3)nc2c1
Ki [1]: 11 nM
EC50 [2]: 77 nM

SMILES: COc1ccc2c(O[C@@H]3C[C@H]4C(=O)N[C@]5(C(=O)NS(=O)(=O)C6CC6)C[C@H]5/C=C\CCCCCNC(=O)N4C3)cc(-c3ccccc3)nc2c1
Ki ([1]; read-out: Ki): 0.24 nM
EC50 [2]: 15 nM

SMILES: COc1ccc2c(O[C@@H]3C[C@H]4C(=O)N[C@]5(C(=O)NS(=O)(=O)C6CC6)C[C@H]5/C=C\CCCCN(C)C(=O)N4C3)cc(-c3ccccc3)nc2c1
Ki ([1]; read-out: Ki): 0.4 nM
EC50 [2]: 44 nM

SMILES: COc1ccc2c(O[C@@H]3C[C@H]4C(=O)N[C@]5(C(=O)NS(=O)(=O)C6CC6)C[C@H]5/C=C\CCCCCOC(=O)N4C3)cc(-c3ccccc3)nc2c1
Ki ([1]; read-out: Ki): 2.4 nM
EC50 [2]: 460 nM

SMILES: COc1ccc2c(O[C@@H]3C[C@H]4C(=O)N[C@]5(C(=O)NS(=O)(=O)C6CC6)C[C@H]5/C=C\CCCCCN(C)C(=O)N4C3)cc(-c3nc(C(C)C)cs3)nc2c1
Ki ([1]; read-out: Ki): 12 nM
EC50 [2]: 700 nM

SMILES: COc1ccc2c(O[C@@H]3C[C@H]4C(=O)N[C@]5(C(=O)NS(=O)(=O)C6CC6)C[C@H]5/C=C\CCCCCNC(=O)N4C3)cc(-c3cscn3)nc2c1
EC50 [2]: 98 nM

SMILES: COc1ccc2c(O[C@@H]3C[C@H]4C(=O)N[C@]5(C(=O)O)C[C@H]5/C=C\CCCCCN(NC(=O)OC(C)(C)C)C(=O)N4C3)cc(-c3ccccc3)nc2c1
Ki [1]: 600 nM
EC50 [2]: > 10000 nM

SMILES: COc1ccc2c(O[C@@H]3C[C@H]4C(=O)N[C@]5(C(=O)NS(=O)(=O)C6CC6)C[C@H]5/C=C\CCCCCN(C)C(=O)N4C3)cc(-c3ccccc3)nc2c1
Ki ([1]; read-out: Ki): 10 nM
EC50 [2]: 4500 nM

Now those with a lower EC50 [2], led by results:

Ki ([1]; read-out: Ki): 1.5 nM
EC50 [2]: 14 nM
SMILES: COc1ccc2c(O[C@@H]3C[C@H]4C(=O)N[C@]5(C(=O)NS(=O)(=O)C6CC6)C[C@H]5/C=C\CCCCNC(=O)N4C3)cc(-c3ccccc3)nc2c1

Ki ([1]; read-out: Ki): 0.3 nM
EC50 [2]: 11 nM
Papp A→B [3]: 4 nm/s
SMILES: COc1ccc2c(O[C@@H]3C[C@H]4C(=O)N[C@]5(C(=O)NS(=O)(=O)C6CC6)C[C@H]5/C=C\CCCCCNC(=O)N4C3)cc(-c3nccs3)nc2c1

bioavailability [13]: 11%
Ki ([1]; read-out: Ki): 0.2 nM
EC50 [2]: 6.8 nM
SMILES: COc1ccc2c(O[C@@H]3C[C@H]4C(=O)N[C@]5(C(=O)NS(=O)(=O)C6(C)CC6)C[C@H]5/C=C\CCCCCNC(=O)N4C3)cc(-c3nc(C(C)C)cs3)nc2c1C

Vd [4]: 1.6 L/kg
Tmax [5]: 2 h
Cmax [6]: 0.026 µM
half-life [7]: 3.8 h
liver/plasma ratio at 6 h [16]: 9.5
bioavailability [9]: 1.3%
Ki ([1]; read-out: Ki): 0.5 nM
EC50 [2]: 5 nM
AUC [10]: 0.19 µM·h
Papp A→B [3]: 30 nm/s
AUC [11]: 3 µM·h
clearance [12]: 0.94 L/h/kg
SMILES: COc1ccc2c(O[C@@H]3C[C@H]4C(=O)N[C@]5(C(=O)NS(=O)(=O)C6CC6)C[C@H]5/C=C\CCCCNC(=O)N4C3)cc(-c3nc(C(C)C)cs3)nc2c1

Vd [4]: 1.46 L/kg
Tmax [5]: 1.25 h
bioavailability [13]: 20%
Cmax [6]: 0.95 µM
half-life [7]: 5.4 h
liver/plasma ratio at 6 h [16]: 29
bioavailability [9]: 20%
Ki ([1]; read-out: Ki): 0.2 nM
EC50 [2]: 5 nM
metabolized at 0.25 h, 5 µM [17]: 93%
AUC [10]: 6.97 µM·h
Papp A→B [3]: 100 nm/s
AUC [11]: 7.09 µM·h
clearance [12]: 0.55 L/h/kg
SMILES: COc1ccc2c(O[C@@H]3C[C@H]4C(=O)N[C@]5(C(=O)NS(=O)(=O)C6CC6)C[C@H]5/C=C\CCCCCNC(=O)N4C3)cc(-c3nc(C(C)C)cs3)nc2c1

bioavailability [13]: 54%
Cmax [6]: 1.71 µM
liver/plasma ratio at 6 h [16]: 105
bioavailability [9]: 54%
Ki ([1]; read-out: Ki): 0.1 nM
EC50 [2]: 4.5 nM
metabolized at 0.25 h, 5 µM [17]: 89%
Papp A→B [3]: 300 nm/s
clearance [12]: 0.59 L/h/kg
SMILES: COc1ccc2c(O[C@@H]3C[C@H]4C(=O)N[C@]5(C(=O)NS(=O)(=O)C6(C)CC6)C[C@H]5/C=C\CCCCCNC(=O)N4C3)cc(-c3nc(C(C)C)cs3)nc2c1
Selectivity Index [14]: >10000
CC50 ([15]; Huh-7 cells): > 50000 nM
Activity ([15]; huh-7): Non-toxic

Ki ([1]; read-out: Ki): 0.1 nM
EC50 [2]: 4 nM
metabolized at 0.25 h, 5 µM [17]: 21%
Papp A→B [3]: 290 nm/s
SMILES: COc1ccc2c(O[C@@H]3C[C@H]4C(=O)N[C@]5(C(=O)NS(=O)(=O)C6(C)CC6)C[C@H]5/C=C\CCCCCNC(=O)N4C3)cc(-c3nc(C(C)C)cs3)nc2c1Cl

Ki ([1]; read-out: Ki): 0.1 nM
EC50 [2]: 2.2 nM
metabolized at 0.25 h, 5 µM [17]: 45%
Papp A→B [3]: 220 nm/s
SMILES: COc1ccc2c(O[C@@H]3C[C@H]4C(=O)N[C@]5(C(=O)NS(=O)(=O)C6CC6)C[C@H]5/C=C\CCCCCNC(=O)N4C3)cc(-c3nc(C(C)C)cs3)nc2c1Cl

Ki ([1]; read-out: Ki): 0.05 nM
EC50 [2]: 1.7 nM
metabolized at 0.25 h, 5 µM [17]: 23%
SMILES: COc1ccc2c(O[C@@H]3C[C@H]4C(=O)N[C@]5(C(=O)NS(=O)(=O)C6CC6)C[C@H]5/C=C\CCCCCNC(=O)N4C3)cc(-c3nc(C(C)C)cs3)nc2c1C
